Two molecules from ChEMBL document CHEMBL5331142, “Novel 1,4-Dihydropyridines as Specific Binders and Activators of SIRT3 Impair Cell Viability and Clonogenicity and Downregulate Hypoxia-Induced Targets in Cancer Cells” (J Med Chem, 2023) can be followed below.

pEC50, pKd: −log10 of the molar value. Calls of active or inactive are those of the source. No cut-off for these calls is given here.

The target in data set [1] is T1, NAD-dependent protein deacetylase sirtuin-3, mitochondrial (Homo sapiens) (UniProt Q9NTG7).
T1 sequence (whole entry): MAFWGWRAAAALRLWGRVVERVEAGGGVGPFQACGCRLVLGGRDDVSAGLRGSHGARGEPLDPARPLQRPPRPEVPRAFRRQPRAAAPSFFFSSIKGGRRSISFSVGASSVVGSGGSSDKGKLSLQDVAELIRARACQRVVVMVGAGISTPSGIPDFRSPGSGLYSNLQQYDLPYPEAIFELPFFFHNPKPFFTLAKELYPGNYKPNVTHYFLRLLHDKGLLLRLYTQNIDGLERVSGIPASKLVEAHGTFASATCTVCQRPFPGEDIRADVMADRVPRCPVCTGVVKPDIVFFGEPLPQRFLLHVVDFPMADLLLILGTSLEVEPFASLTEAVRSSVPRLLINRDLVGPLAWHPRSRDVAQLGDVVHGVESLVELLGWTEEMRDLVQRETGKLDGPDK
Description: Activation of human SIRT3 overexpressing in human MDA-MB-231 cells assessed as increase in acK122-MnSOD deacetylation level at 50 uM incubated for 4 hrs by Western blot analysis assay. It counts as cell-based. The note with it: filed as activator. In outline: (§1)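 CAL-62 or MDA-MB-231 cells treated 4 h at 50 μM. Lysed in Tris/NaCl/EDTA/Triton buffer with protease and phosphatase inhibitors. 15 or 50 μg protein resolved by SDS-PAGE, immunoblotted for acK68- or acK122-MnSOD and total MnSOD, ECL detection. Densitometric acetyl/total ratio. SIRT3 inhibitor 3-TYP (1 μM) used as control.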
(Immunoblotting shows a protein as a band on a membrane.)

The test system of data set [2] is MDA-MB-231. Briefly: Induction of cell death in human MDA-MB-231 cells incubated for 48 hrs under hypoxia condition by trypan blue exclusion assay. The format is functional, cell-based. The note with it: MDA-MB-231, 48 h. In outline:
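MDA-MB-231 cells treated at 1–50 μM for 48 h under 200 μM CoCl2 hypoxia. Dead cells scored by trypan blue on a hemocytometer, EC50 derived. Three independent experiments.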

In data set [3] the test system is MDA-MB-231. Description: Downregulation of ZEB1 gene expression in human MDA-MB-231 cells at 50 uM incubated for 48 hrs by qRT-PCR analysis. It counts as functional, cell-based. Summed up: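 MDA-MB-231 cells treated with 50 μM compound for 48 h under normoxia, DMSO vehicle control. qRT-PCR quantified by the 2(−ΔCt) method as fold of control, mean ± SEM. Three independent experiments.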
(Real-time PCR tracks product formation cycle by cycle.)

Data set [4] relates to CAL-62. Briefly: Downregulation of HIF1alpha expression in human CAL-62 cells at 50 uM incubated for 48 hrs under hypoxia condition by Western blot analysis. It counts as functional, cell-based. In outline:
(§2)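 CAL-62 or MDA-MB-231 cells made hypoxic with 200 μM CoCl2 for 24 h, then treated with 50 μM compound for 48 h with CoCl2 retained. Lysates (15 or 50 μg protein) immunoblotted for HIF-1α, EPAS-1 or CA-IX with ACTB, ECL detection. 3-TYP (1 μM) as control.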

Data set [5] relates to HaCaT. Description: Cytotoxicity against human HaCaT cells assessed as reduction in cell viability at 10 to 25 uM incubated for 48 hrs by trypan blue exclusion assay. The format is toxicity, cell-based. The following applies: dose 10-25 µM. Summed up:
(§3)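 HaCaT keratinocytes in DMEM with 10% FBS, treated at 5, 10 and 25 μM for 24 and 48 h. Viability and death scored by trypan blue hemocytometer counting. Three independent experiments.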

In data set [6] the target is T1, NAD-dependent protein deacetylase sirtuin-3, mitochondrial (Homo sapiens). Briefly: Activation of human SIRT3 overexpressing in human CAL-62 cells assessed as increase in acK122-MnSOD deacetylation level at 50 uM incubated for 4 hrs by Western blot analysis assay. It counts as cell-based. The following applies: filed as activator. In outline:
as §1

The target is the same in data set [7]. Briefly: Activation of human SIRT3 overexpressing in human MDA-MB-231 cells assessed as increase in acK68-MnSOD deacetylation level at 50 uM incubated for 4 hrs by Western blot analysis assay. The format is cell-based. The note with it: filed as activator. In outline:
as §1

Data set [8] relates to MDA-MB-231. Briefly: Downregulation of CA-IX expression in human MDA-MB-231 cells at 50 uM incubated for 48 hrs under hypoxia condition by Western blot analysis. It counts as functional, cell-based. Summed up: as §2
Data set [9] has as its target T2, NAD-dependent protein deacetylase sirtuin-3, mitochondrial (Homo sapiens, UniProt Q9NTG7).
T2 sequence (Q9NTG7 whole entry): T1 sequence (whole entry)
Briefly: Binding affinity to N-terminal his-tagged human SIRT3 (114 to 380 residues) assessed as dissociation constant by SPR analysis. In outline: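 SPR with SIRT3 amine-coupled to the chip (sodium acetate pH 4.0; 1500–4000 RU). Analytes diluted to 200 μM in HBSP (20 mM Hepes, 150 mM NaCl, 0.005% P20; 2% DMSO), injected at 5, 10, 20, 40, 80 μM at 30 μL/min. Dissociation after 180 s. Reference chip lacked ligand. Apparent KD by Scatchard analysis. Run twice.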
In general terms: Surface plasmon resonance follows binding to a sensor surface in real time, without labels.

In data set [10] the target is T1, NAD-dependent protein deacetylase sirtuin-3, mitochondrial (Homo sapiens). Description: Activation of human SIRT3 overexpressing in human MDA-MB-231 cells assessed as increase in acK122-MnSOD deacetylation level at 10 uM incubated for 4 hrs by Western blot analysis assay. It counts as cell-based. The following applies: filed as activator. In outline: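 MDA-MB-231 cells treated 4 h at 10 μM, lysed, and immunoblotted for acK122-MnSOD and total MnSOD. Densitometric ratio.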

For data set [11], the system named is CAL-62. Briefly: Downregulation of CA-IX expression in human CAL-62 cells at 50 uM incubated for 48 hrs under hypoxia condition by Western blot analysis. It counts as functional, cell-based. In outline: as §2
Data set [12] deals with CAL-62. Briefly: Inhibition of clonogenicity in human CAL-62 cells at 50 uM incubated for 24 to 48 hrs under normoxia condition by crystal violet staining based assay. The format is functional. The following applies: time 24-48 hrs. Summed up: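 CAL-62 cells at 80–90% confluence treated with 50 μM compound for 24 or 48 h, in normoxia or with 200 μM CoCl2 (hypoxia). 500 cells replated per 100 mm dish and grown about 7 days. Colonies fixed in 4% formaldehyde, stained with 0.5% crystal violet, and counted.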

Data set [13] concerns HaCaT. Briefly: Cytotoxicity against human HaCaT cells assessed as reduction in cell viability at 5 to 25 uM incubated for 24 to 48 hrs by trypan blue exclusion assay. It counts as toxicity, cell-based. The following applies: dose lower 5 µM, time lower 24 hrs, dose upper 25 µM, time upper 48 hrs. In outline:
as §3

One may read the pEC50 as the negative decadic logarithm of the EC50, by convention in mol/L. What is called pKd is the Kd on a negative log10 scale, so that one unit is a factor of ten. A word on the inhibition: it is the relative decrease from the control value, in per cent. Read a high inhibition as strong suppression. Turning to `CCOC(=O)C1=CN(C(=O)c2cc(OC)cc(OC)c2)C=C(C(=O)OCC)C1c1ccccc1`, the result (in data set [1]; with MDA-MB-231 [3]; with CAL-62 [4]; in data set [6]; in data set [7]; in the data set on MDA-MB-231 [8]) was Active. Also, the result (in [10]; in the data set on CAL-62 [11]) was Active. In the data set with MDA-MB-231 [2], this molecule showed a pEC50 of 4.97. The Activity result in the data set on HaCaT [5] is reported as “Non-Toxic”. Moreover, the negative logarithm of the Kd (pKd) in data set [9] was 4.10. In addition, at 50 µM the inhibition with CAL-62 [12] was 68%.

With `CCOC(=O)C1=CN(C(=O)c2ccc(OC)c(OC)c2)C=C(C(=O)OCC)C1c1ccccc1`, in the data set on HaCaT [13], the Activity result is on record as “Non-Toxic”.
